Compound activity (PubChem BioAssay)
bovine MsrA act: bovine methionine sulfoxide reductase A activation; purified bovine MsrA, absorbance read-out; activation, % at 10.6 µM; hit rate 0.3% among 360,000; in the data active means activation above about 7.5%;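 further: 0% = vehicle and 100% = reference activator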
proCasp7 act: counter-screen for procaspase-3 activators: activators of human procaspase-7. recombinant procaspase-7, Ac-DEVD-pNA absorbance 405 nm; D23A/D198A/D206A triple mutant, cannot self-cleave; scale: DMSO 0, 5 µM enzyme 100. activation, % at 8.5 µM. AID 463210. hit rate 0.093% among 330,000;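 active means percent activation above the screen-wide mean plus 3 SD, cut at about 25% in these data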
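Assay system – Uncleavable procaspase-7 mutant enzyme · Quantity – 2 µM procaspase-7 mutant as dispensed · Times – 1 h preincubation, 2 h reaction · Dosing – single nominal 8.5 µM compound dose, 0.8% DMSO final · Buffer or medium – Zinc-free 50 mM HEPES buffer, pH 7.4, with NaCl and Triton X-100 · Detection – Epi-absorbance of released pNA at 405 nm, two timepoints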
MsrA inhibitor: inhibits bovine methionine sulfoxide reductase A; purified bovine MsrA, absorbance read-out; inhibition, % at 15.5 µM; hit rate 0.75% among 360,000; AID 651718; in the data active means inhibition above about 4.5%;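 further: 0% = vehicle wells with enzyme and 100% = reference inhibitor wells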
procasp3 activ: activates human procaspase-3 | P42574 | hit rate 0.11% among 330,000 | activation, % at 8.5 µM | recombinant procaspase-3 D3A, Ac-DEVD-pNA absorbance 405 nm | AID 463141;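 active means activation above the mean of all tested compounds plus 3 SD, cut at about 21% in these data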;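 further: 0% = DMSO alone and 100% = DMSO wells spiked with extra 5 µM PC-3 D3A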
Target sequence (P42574 whole entry D9A/D28A/D175A): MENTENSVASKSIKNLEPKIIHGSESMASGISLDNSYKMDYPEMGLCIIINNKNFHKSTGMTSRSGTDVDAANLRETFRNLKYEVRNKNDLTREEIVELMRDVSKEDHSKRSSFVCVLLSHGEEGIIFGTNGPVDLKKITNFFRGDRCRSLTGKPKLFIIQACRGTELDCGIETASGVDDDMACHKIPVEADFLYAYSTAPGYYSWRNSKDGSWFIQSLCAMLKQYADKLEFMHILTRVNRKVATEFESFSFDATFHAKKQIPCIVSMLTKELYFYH
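System: Procaspase-3 D3A mutant. Medium: Zinc-free 300 mM NaCl, 50 mM HEPES, 0.01% Triton X-100. Schedule: 1 h preincubation plus 2 h reaction at 25 °C. Measured by: 405 nm absorbance of p-nitroaniline, reads at 0 and 120 min. Read-out: percent activation relative to control range.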
procasp7 triplic: counter-screen for procaspase-3 activators: activators of human procaspase-7 | shares compounds with procasp3 activ | activation, % at 8.5 µM | recombinant procaspase-7, Ac-DEVD-pNA absorbance; asp23/198/206-to-Ala mutant, cannot self-cleave | 210 tested, under 10 active;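 active means mean activation above a set limit taken from an earlier procaspase-7 screen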;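 further: 0% = DMSO wells and 100% = DMSO plus 5 µM procaspase-7 enzyme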
procasp3 conf: procaspase-3 (human) activation, confirmed | recombinant PC-3 D3A, Ac-DEVD-pNA absorbance 405 nm; 100% is higher-enzyme control | shares compounds with procasp3 activ | activation, % at 8.5 µM | hit rate 10% among 210;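 active means mean activation above a set limit carried over from the earlier primary screen, cut at about 22% in these data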
* = called active by the depositor; · = no result given. Compounds with a hit are over-represented: about 1.2% of the library has one in this group of screens.

SMILES	bovine MsrA act	proCasp7 act	MsrA inhibitor	procasp3 activ	procasp7 triplic	procasp3 conf
CN1c2ccccc2C(=O)NC1c1ccc(Cl)cc1 (stereo not given)	-6.8	3.3	1.3	3.3	·	·
CN1C(=O)C(O)(CC(=O)/C=C\c2ccc3c(c2)OCO3)c2ccccc21 (stereo not given)	-5.1	7.0	3.6	-10.3	·	·
CCc1ccc(N2CCN(C(=O)N3CCOCC3)CC2)cc1	-0.1	10.7	0.1	24.0*	2.7	5.4
CC(OC(=O)c1cc(=O)[nH]c2ccccc12)C(=O)c1ccccc1 (stereo not given)	-1.9	12.6	1.8	22.4*	1.9	7.0
CCCNC(=O)c1ccc2c(=O)c(O)c(-c3ccc(OC)cc3)[nH]c2c1	-3.7	-2.0	·	118.8*	-1.8	0.5
CN1c2ccsc2C(O)=C(C(=S)Nc2ccccc2)S1(=O)=O	-9.6	-14.2	4.4	-18.1	·	·
CNC(=O)N(O)C1N(C)C(=O)N(CC(=O)OC)C1(C)C (stereo not given)	-13.6	-0.2	-1.1	-5.2	·	·
O=C(NCCC1=CCCCC1)c1coc(=O)c(Br)c1	-6.2	5.7	2.1	0.0	·	·
COC(=O)[C@]12C[C@H](CC(=O)NCCCCc3ccccc3)C(=O)N(CCC3=CCCCC3)C1=C[C@H](COCc1ccccc1)O[C@@H]2C	·	·	-0.2	·	·	·
CCC(=O)Nc1ccc2c(c1)C(=O)c1ccccc1C2=O	-0.3	2.8	-0.5	1.8	·	·
C[C@@H]1ON(C)[C@H]2C[C@H]3c4cc(N5CCN(C)CC5)ccc4CCN3C[C@@H]12	·	·	-0.8	·	·	·
COc1ccc(-c2nc3ccc(N4CCCC4)cc3c(=O)[nH]2)cc1OC	-3.3	-5.0	1.3	31.4*	-19.8	-9.9
CCCc1[nH]nc2c1C(c1cccc(OC(=O)c3ccco3)c1)C(C#N)=C(N)O2 (stereo not given)	-1.4	9.2	0.0	21.3*	0.1	3.7
COC(=O)c1ccccc1NCc1cc(=O)oc2cc(O)c(O)cc12	-4.0	18.0	2.9	53.2*	10.2	53.5*
CCOc1ccc(NC2=CC(=O)CCC2)cc1	-14.7	-9.1	0.5	4.2	·	·
CCOc1cc(OCC)cc(C(=O)N2CCC[C@@H]2C(=O)N2CCC[C@@H]2C(=O)NCc2cccc(OC)c2)c1	·	·	0.0	·	·	·
N#Cc1c(-c2ccccc2)cc2nc3ccccc3n2c1N	-12.7	13.7	0.8	30.6*	-11.2	-13.5
CNc1ccccc1C(=O)OCC(C)=O	-1.3	22.5	·	21.7*	17.4	24.2*
CNC(=O)c1c(NC(=O)c2cccc(C)c2)sc2c1CCC2	-6.4	-226.4	3.8	28.9*	-3.0	-1.8
CCCCN(C(=O)CSCC(=O)Nc1cccc(C)c1)c1c(N)n(Cc2ccccc2)c(=O)[nH]c1=O	-2.1	2.2	-0.9	23.7*	1.3	2.9
O=c1ccc(-c2ccc([N+](=O)[O-])cc2)nn1-c1ccccc1	-3.4	2.0	0.1	11.4	·	·
COCCn1c(N)c(C(=O)NCC2CCCO2)c2nc3ccccc3nc21 (stereo not given)	-1.9	-22.2	4.1	-11.2	·	·
COC(=O)C1=C(C)N(C)C(=NCc2ccc3c(c2)OCO3)NC1c1ccc(F)cc1 (stereo not given)	·	·	0.2	·	·	·
CCN(CC)S(=O)(=O)c1ccc(N/N=C(\C)c2ccc3c(c2)OCO3)c([N+](=O)[O-])c1	-4.1	1.0	-0.9	-1.5	·	·
[O-][n+]1onc2c1C(N1CCOCC1)CCC2N1CCOCC1 (stereo not given)	-4.1	11.1	-0.1	67.6*	4.5	4.8
SMILES	bovine MsrA act	proCasp7 act	MsrA inhibitor	procasp3 activ	procasp7 triplic	procasp3 conf
Cc1c(C)n2c(SCC(=O)N3CCCCCC3)nnc2[nH]c1=O	-1.7	8.9	0.7	22.6*	0.8	2.7
Cc1cc2nc(-c3ccccc3)cc(=O)n2[nH]1	0.7	2.8	1.7	22.7*	-0.2	2.6
Cc1ccc2nc(Nc3ccccc3)c(/C=N/O)c(=O)n2c1	-13.3	-5.8	1.2	2.7	·	·
CC(=O)Nc1ccc2nc(-c3ccco3)[nH]c2c1	-0.9	-0.4	0.7	-12.5	·	·
CC(C)=CCc1cc(-c2oc3cc(O)cc(O)c3c(=O)c2O)ccc1O	-12.2	11.5	0.4	21.5*	3.3	1.3
Cc1nc(N/N=C/c2cccc(F)c2)cc(N2CCOCC2)n1	-5.7	-2.4	4.1	-3.3	·	·
CCc1cc2c(CN(C)Cc3ccccc3F)cc(=O)oc2cc1O	-2.0	21.1	1.1	46.4*	-22.1	-15.8
COCCn1c(N)c(C(=O)NCc2cccs2)c2nc3ccccc3nc21	3.3	-1.1	0.8	64.3*	-21.2	-16.0
